Measured values reported in ChEMBL document CHEMBL5500359, “Identification of a new bisindolinone arresting IGROV1 cells proliferation” (Eur J Med Chem, 2024).

How the values were obtained:
Colon carcinoma cell [1] = experiment: Cytotoxicity against human Colon carcinoma cells incubated for 48 hrs by SRB assay; format: functional
How it was run: (§1)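 NCI-60 five-concentration screen: lines seeded 5×10^3–4×10^4 cells/well depending on line; compound diluted in fresh medium at scalar concentrations 0–100 or 0–1000 μM; 48 h exposure, in situ fixation, sulforhodamine B protein staining, optical density read; GI50, TGI and LC50 per NCI procedures; panel mean = mean graph midpoint.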

[2] = Cytotoxicity against human Leukemia cancer cells incubated for 48 hrs by SRB assay; format: functional; settings: Leukemia cell, read-out: LC50 (the source's name)
How it was run: (§2)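 NCI DTP five-concentration screen. Cells were seeded at 5 × 10³–4 × 10⁴ cells/well, depending on the line. Compounds were diluted in fresh medium and added at scalar concentrations over 0–1000 µM or 0–100 µM. After 48 h the cells were fixed in situ, stained with sulforhodamine B, and optical density was read. GI50, TGI and LC50 were derived by NCI procedures, and the panel mean is the mean graph midpoint.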

[3] = tested on: Panel NCI-60 (60 carcinoma cell lines); experiment: Cytostatic activity against human Panel NCI-60 (60 carcinoma cell lines) incubated for 48 hrs by SRB assay; format: functional; how it was run: as §1
Breast cancer cell line [4] = experiment: Cytostatic activity against human Breast cancer cells incubated for 48 hrs by SRB assay; format: functional; how it was run: as §1
Renal cancer cell line [5] = experiment: Cytostatic activity against human Renal cancer cells incubated for 48 hrs by SRB assay; format: functional; how it was run: as §1
Ovarian cancer cell line [6] = experiment: Cytostatic activity against human Ovarian cancer cells incubated for 48 hrs by SRB assay; format: functional; how it was run: as §1
Melanoma cell line [7] = experiment: […] against human Melanoma cells incubated for 48 hrs by SRB assay; format: functional; settings: read-out: LC50 (the source's name); how it was run: as §2
CNS carcinoma cell [8] = experiment: Cytostatic activity against human CNS carcinoma cells incubated for 48 hrs by SRB assay; format: functional; how it was run: as §1
Colon carcinoma cell [9] = experiment: Cytostatic activity against human Colon carcinoma cells incubated for 48 hrs by SRB assay; format: functional; how it was run: as §1
[10] = Cytostatic activity against human Leukemia cancer cells incubated for 48 hrs by SRB assay; format: functional, Leukemia cell; how it was run: as §1
[11] = tested on: Panel NCI-60 (60 carcinoma cell lines); experiment: Cell growth inhibition of human Panel NCI-60 (60 carcinoma cell lines) incubated for 48 hrs by SRB assay; format: functional; how it was run: as §1
Breast cancer cell line [12] = experiment: Cell growth inhibition of human Breast cancer cells incubated for 48 hrs by SRB assay; format: functional; settings: read-out: LC50 (the source's name); how it was run: as §2
Prostatic carcinoma cell = experiment: Cell growth inhibition of human Prostate carcinoma cells incubated for 48 hrs by SRB assay; format: functional; how it was run: as §1
Renal cancer cell line [13] = experiment: Cell growth inhibition of human Renal cancer cells incubated for 48 hrs by SRB assay; format: functional; how it was run: as §1
Melanoma cell line [14] = experiment: Cell growth inhibition of human Melanoma cells incubated for 48 hrs by SRB assay; format: functional; how it was run: as §1
CNS carcinoma cell [15] = experiment: Cell growth inhibition of human CNS carcinoma cells incubated for 48 hrs by SRB assay; format: functional; how it was run: as §1
[16] = Cell growth inhibition of human Leukemia cancer cells incubated for 48 hrs by SRB assay; format: functional; how it was run: as §1
NSCLC = experiment: Cell growth inhibition of human NSCLC cells incubated for 48 hrs by SRB assay; format: functional; how it was run: as §1
Ovarian cancer cell line [17] = experiment: Cytotoxicity against human Ovarian cancer cells incubated for 48 hrs by SRB assay; format: functional; how it was run: as §1
Breast cancer cell line [18] = experiment: Cytotoxicity against human Breast cancer cells incubated for 48 hrs by SRB assay; format: functional; how it was run: as §1

Structure (SMILES)	GI (Colon carcinoma cell [1]) [µM]	CC50 [2] [µM]	GI [3] [µM]	TGI (Breast cancer cell line [4]) [µM]	GI (Renal cancer cell line [5]) [µM]	TGI (Ovarian cancer cell line [6]) [µM]	CC50 (Melanoma cell line [7]) [µM]	GI (CNS carcinoma cell [8]) [µM]	TGI (Colon carcinoma cell [9]) [µM]	GI [10] [µM]	GI50 [11] [µM]	CC50 (Breast cancer cell line [12]) [µM]	GI (Prostatic carcinoma cell) [µM]	GI50 (Renal cancer cell line [13]) [µM]	GI (Melanoma cell line [14]) [µM]	GI50 (CNS carcinoma cell [15]) [µM]	GI50 [16] [µM]	GI (NSCLC) [µM]	GI (Ovarian cancer cell line [17]) [µM]	GI (Breast cancer cell line [18]) [µM]
Cc1cc2c(cc1O)/C(=C\c1cc(C(C)(C)C)cc(C=O)c1O)C(=O)N2	38.02	81.3	8.91	14.8	11.48	9.55	5.75	10	11.5	3.72	1.91	1.82	0.87	2.57	1.78	1.2	0.68	3.47	56.23	77.62
O=C1Nc2cccc(F)c2/C1=C\c1cccc(/C=C2/C(=O)Nc3cccc(F)c32)c1	6.76	100	5.13	6.17	4.17	7.59	3.72	4.27	3.31	6.92	1.91	2	2.14	1.86	1.7	1.82	1.23	2.4	33.88	16.98
COc1ccc2[nH]c(Cl)c(/C=C3/C(=O)N(C)c4cc5c(cc43)/C(=C\c3c(Cl)[nH]c4ccc(OC)cc34)C(=O)N5C)c2c1	11.75	89.1	4.9	6.31	4.47	4.69	4.9	4.07	4.68	6.17	2.04	3.16	1.95	1.78	2.04	1.74	2.24	1.78	12.59	21.88
O=C1Nc2cc(Cl)ccc2/C1=C\c1cccc(/C=C2/C(=O)Nc3cc(Cl)ccc32)c1	11.22	100	7.59	6.92	8.51	8.91	5.25	5.89	4.68	11.22	2.57	2.45	2.14	3.09	2.19	2.29	2.4	3.39	44.67	37.15
COc1ccc(OC)c2c1NC(=O)/C2=C/c1cccc(/C=C2/C(=O)Nc3c(OC)ccc(OC)c32)c1			72.44	81.3	81.28	69.2	61.7	100	63.1	95.5	5.89	5.37	5.89	7.08	7.24	4.68	2.69	9.33		
COc1cc2c(c(OC)c1OC)/C(=C\c1ccc3ccc4ccc(/C=C5/C(=O)Nc6cc(OC)c(OC)c(OC)c65)nc4c3n1)C(=O)N2			70.79	64.6	74.13	93.3	85.1	67.61	5.23		12.9	10	3.39	26.3	18.62	13.8	4.27	14.45		
CN(C)c1ccc2[nH]c(Cl)c(/C=C3/C(=O)N(C)c4cc5c(cc43)/C(=C\c3c(Cl)[nH]c4ccc(N(C)C)cc34)C(=O)N5C)c2c1											14.5	4.17	10.72	9.77	27.54	7.08	17	18.2		
O=C1Nc2ccc(F)cc2/C1=C\c1cccc(/C=C2/C(=O)Nc3ccc(F)cc32)c1	9.33	7.41	4.47		3.47		10.2	3.24		9.77	1.62	9.33	1.48	1.58	1.58	1.35	1.66	1.82	32.4	
CC[C@]1(O)C[C@H]2CN(CCc3c([nH]c4ccccc34)[C@@](C(=O)OC)(c3cc4c(cc3OC)N(C=O)[C@H]3[C@@](O)(C(=O)OC)[C@H](OC(C)=O)[C@]5(CC)C=CCN6CC[C@]43[C@@H]65)C2)C1 [VINCRISTINE]											0.2	0.32	0.13	0.32	0.16	0.13	0.1	0.25		
O=C1Nc2ccc(Cl)cc2/C1=C\c1ccc2ccc3ccc(/C=C4/C(=O)Nc5ccc(Cl)cc54)nc3c2n1	31.62		18.2	29.5	17.38	29.5	11.5	9.33	7.41	83.18	2.63	3.09	2.45	2.29	2.19	2.15	3.09	2.57	69.18	
COc1cc2c(cc1C)NC(=O)/C2=C/c1ccc2ccc3ccc(/C=C4/C(=O)Nc5cc(C)c(OC)cc54)nc3c2n1	46.77		26.3	25.7	29.51	38.9	17.8	40.74	10.2	22.91	5.13	3.98	2.95	6.31	6.03	8.51	2.51	6.76	77.62	
COc1ccc2c(c1)/C(=C\c1ccc3ccc4ccc(/C=C5/C(=O)N(C)c6ccc(OC)cc65)nc4c3n1)C(=O)N2C	13.49		12.88	18.6	5.89	28.2	4.79	17.78	6.31	56.23	2.63	3.09	2.57	2.34	2.14	3.16	3.16	2.57	89.13	64.57
